Source: ChEMBL document CHEMBL3861972, “Actinomadurol, an Antibacterial Norditerpenoid from a Rare Actinomycete, Actinomadura sp. KC 191” (J Nat Prod, 2016)
Values after ≈ are worked out from the molar mass of the structure shown.

Legend:
Staphylococcus aureus = experiment: Antibacterial activity against Staphylococcus aureus ATCC 6538p after 24 hrs by serial two fold dilution method; format: functional
How it was run: (§1)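 Broth microdilution MIC. Bacteria grown overnight in LB broth at 37 °C, harvested by centrifugation and washed twice in sterile distilled water. Compound DMSO stocks were diluted in Standard method broth to give serial 2-fold dilutions from 100 to […] μg/mL. About 10^5 cfu/mL of test bacteria were added per well, and plates were incubated 24 h at 37 °C.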

Aspergillus fumigatus = experiment: Antifungal activity against Aspergillus fumigatus; format: functional
[1] = Antifungal activity against Trichophyton rubrum; format: functional
[2] = Antifungal activity against Trichophyton mentagrophytes; format: functional
Bacillus spizizenii = experiment: Antibacterial activity against Bacillus subtilis ATCC 6633 after 24 hrs by serial two fold dilution method; format: functional; conditions: ATCC 6633, 24 h; how it was run: as §1
Kocuria rhizophila = experiment: Antibacterial activity against Kocuria rhizophila NBRC 12708 after 24 hrs by serial two fold dilution method; format: functional; conditions: NBRC 12708, 24 h; how it was run: as §1
Proteus hauseri = experiment: Antibacterial activity against Proteus hauseri NBRC 3851 after 24 hrs by serial two fold dilution method; format: functional; conditions: NBRC 3851, 24 h; how it was run: as §1
[3] = Antibacterial activity against Salmonella enterica ATCC 14028 after 24 hrs by serial two fold dilution method; format: functional; conditions: ATCC 14028, 24 h; how it was run: as §1
Escherichia coli = experiment: Antibacterial activity against Escherichia coli ATCC 25922 after 24 hrs by serial two fold dilution method; format: functional; conditions: ATCC 25922, 24 h; how it was run: as §1
[4] = Growth inhibition of human A549 cells; format: functional, cell-based
[5] = Growth inhibition of human HCT116 cells; format: functional, cell-based; conditions: HCT-116
[6] = Growth inhibition of human SNU638 cells; format: functional, cell-based; conditions: SNU-638
[7] = Growth inhibition of human SKHEP1 cells; format: functional, cell-based; conditions: SK-HEP1
[8] = Growth inhibition of human MDA-MB-231 cells; format: functional, cell-based
[9] = Growth inhibition of human K562 cells; format: functional, cell-based
Candida albicans = experiment: Antifungal activity against Candida albicans; format: functional

Structure (SMILES) | MIC (Staphylococcus aureus) [µg/mL] | MIC (Aspergillus fumigatus) [µg/mL] | MIC [1] [µg/mL] | MIC [2] [µg/mL] | MIC (Bacillus spizizenii) [µg/mL] | MIC (Kocuria rhizophila) [µg/mL] | MIC (Proteus hauseri) [µg/mL] | MIC [3] [µg/mL] | MIC (Escherichia coli) [µg/mL] | IC50 [4] [µg/mL] | IC50 [5] [µg/mL] | IC50 [6] [µg/mL] | IC50 [7] [µg/mL] | IC50 [8] [µg/mL] | IC50 [9] [µg/mL] | MIC (Candida albicans) [µg/mL]
C=C[C@]1(C)CCC2=C(C1)C(=O)C[C@H]1C(CO)=CC(=O)[C@@H](O)[C@]21C | > 100 | > 100 | > 100 | > 100 | > 100 | > 100 | > 100 | > 100 | > 100 | > 100 | > 100 | > 100 | > 100 | > 100 | > 100 | > 100
C=C[C@]1(C)CCC2=C(C1)[C@H](O)C[C@H]1C(CO)=CC(=O)[C@@H](O)[C@]21C | 0.78 (≈ 2.45 µM) | > 100 | > 100 | > 100 | 1.56 (≈ 4.9 µM) | 0.39 (≈ 1.22 µM) | 0.78 (≈ 2.45 µM) | 3.12 (≈ 9.8 µM) | > 100 | > 100 | > 100 | > 100 | > 100 | > 100 | > 100 | > 100
CC1(C)S[C@@H]2[C@H](NC(=O)[C@H](N)c3ccccc3)C(=O)N2[C@H]1C(=O)O [AMPICILLIN] | 3.12 (≈ 8.93 µM) | – | – | – | 1.56 (≈ 4.46 µM) | 0.79 (≈ 2.26 µM) | 1.56 (≈ 4.46 µM) | 3.12 (≈ 8.93 µM) | 6.25 (≈ 17.9 µM) | – | – | – | – | – | – | –
